# Bioassay records deposited in PubChem BioAssay by several laboratories.
# Only some compounds are listed: those with a hit (about 4.7% of all), similar ones and a draw of the others.
# GRIN3A LBD mod = modulates the human NR3A ligand-binding domain; NR3A LBD differential scanning fluorimetry, Tm shift; 0% = protein alone, 100% = glycine-bound protein; Tm shift relative to glycine control, % at 25 µM; 340,000 compounds, 2.5% hits;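 active means melting temperature shift of at least 10% of the positive control shift, at one fixed dose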
# MPTP block = inhibitors of mitochondrial permeability transition pore. isolated mouse mitochondria, Ca2+ swelling absorbance, 30 min. inhibition, % at 10 µM. 360,000 compounds, 1.4% hits;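 active means inhibition of 50% or more, scaled per plate between neutral and stimulator controls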;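 further: 0% = DMSO wells given calcium and 100% = 1 mM EGTA wells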
# SKN-1 block = inhibitors of C. elegans SKN-1; C. elegans VP596 Pgst-4::GFP/RFP ratio, acrylamide-induced, 24 h; inhibition, % at 21.8 µM; 360,000 compounds, 0.49% hits;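 active means interference check ratio from 0.5 to 1.5 plus GFP to RFP signal ratio inhibition reaching or exceeding a fixed threshold, cut at about 30% in these data, passing the limit was not always enough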
# MT1-MMP act inh = inhibitors of human MT1-MMP activation; 360,000 compounds, 0.061% hits; P50281; GFP/RFP ratio change, % at 20 µM; HT1080 RFP-PRO-GFP cells, GFP/RFP ratio fluorescence, overnight; percent of plate control window, DMSO zero;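 active means GFP/RFP ratio change of at least 30% with cell ATP level not reduced by more than half and red fluorescence within 50% of control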
#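 Read-out: GFP/RFP fluorescence ratio; Test system: RFP-PRO-GFP reporter HT1080 cells; Compound dosing: single-point 20 µM compound, 1% DMSO; Times: overnight compound exposure at 37 °C.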
# ADAM10 inh = inhibitors of human ADAM10 | inhibition, % at 7 µM | recombinant ADAM10, EDANS/DABCYL FRET peptide cleavage, 3 h | 370,000 compounds, 0.62% hits | AID 720582 | O14672;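 active means inhibition above a per-campaign cutoff equal to the mean of compounds falling between control-based bounds plus 3 SD, cut at about 20% in these data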;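 further: 0% = DMSO wells while the 100% control is not disclosed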
# Target sequence (O14672 214-748 limits assumed): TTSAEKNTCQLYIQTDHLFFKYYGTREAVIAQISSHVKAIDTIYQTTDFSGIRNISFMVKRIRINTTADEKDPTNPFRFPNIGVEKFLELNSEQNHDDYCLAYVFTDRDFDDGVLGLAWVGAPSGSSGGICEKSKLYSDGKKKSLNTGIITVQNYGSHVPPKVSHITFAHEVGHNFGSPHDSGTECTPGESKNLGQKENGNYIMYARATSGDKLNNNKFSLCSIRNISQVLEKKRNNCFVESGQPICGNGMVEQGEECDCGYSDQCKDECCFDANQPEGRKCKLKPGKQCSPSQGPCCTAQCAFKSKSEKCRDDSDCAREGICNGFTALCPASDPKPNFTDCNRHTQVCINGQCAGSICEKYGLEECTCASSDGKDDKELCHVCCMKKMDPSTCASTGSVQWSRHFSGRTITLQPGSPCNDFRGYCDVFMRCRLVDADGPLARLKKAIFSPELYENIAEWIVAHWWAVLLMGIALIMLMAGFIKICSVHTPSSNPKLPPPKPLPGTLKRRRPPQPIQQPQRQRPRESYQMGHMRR
# ADAM17 inh = inhibits human ADAM17; inhibition, % at 6.95 µM; P78536; recombinant ADAM17, EDANS/DABCYL FRET peptide cleavage; 370,000 compounds, 0.83% hits; AID 720648;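 active means inhibition above the mean of compounds lying between control limits plus 3 SD, set per campaign, cut at about 8.5% in these data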;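 further: 0% = DMSO-only wells as the low control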
# Active calls of the source: *; i = inactive; . = not tested or not shown.
SMILES,GRIN3A LBD mod,MPTP block,SKN-1 block,MT1-MMP act inh,ADAM10 inh,ADAM17 inh
Cc1cccc2[nH]c(-c3ccc(NC(=O)c4ccco4)cc3)nc12,31*,0,6,6,-11,-2
CN(Cc1ccccc1)c1nc(N)nc(Cl)c1C=O,1,-1,14,1,10,0
Cc1ccc(/C=N/n2c(-c3ccc(Cl)cc3)n[nH]c2=S)s1,21*,1,-5,2,7,1
Cc1nn2c(-c3ccccc3)c(-c3ccccc3)nc2[nH]c1=O,20*,0,-11,-5,-16,-12
COc1ccc(C(=O)NCCc2c[nH]c3ccccc23)cc1,10*,1,-14,3,8,-3
O=C(COC(=O)[C@@H]1CCCN1C(=O)c1cccs1)NCCc1ccccc1,0,1,36*,-4,-5,-2
CCCCN(CCCC)C1=Nc2ccccc2N/C1=C(/C#N)C(=O)OCC,17*,41,1,-25,-90,-35
Clc1ccc(Cc2nc(-c3cccnc3)no2)cc1,0,0,41*,0,-11,-4
CCN(CC(=O)NCc1ccc(F)cc1)Cc1nc2cc(Cl)ccc2c(=O)[nH]1,1,1,65*,-7,-9,-6
Nc1nc2sc3c(c2c(=O)s1)CCCC3,-2,1,14,7,1,-2
Cc1ccc([N+](=O)[O-])cc1S(=O)(=O)Nc1cccc(-c2ccc(N3CCCC3)nn2)c1,12*,1,13,3,19,8
CCOc1ccccc1NC(=O)CSc1nnc(-c2ccncc2)o1,1,-1,-1,-2,-3,-5
COc1ccc2c(/C=N/NS(=O)(=O)c3ccc(C)cc3)c[nH]c2c1,33*,3,9,3,0,-2
CCOC(=O)[C@]12CCCCC/C=C\1N(Cc1ccc(OC)cc1)C(=O)[C@H]2CC(=O)N1CCN(C(=O)c2ccco2)CC1,.,.,.,.,-3,-3
CCSc1ncc(Cl)c(C(=O)Nc2ccc(S(N)(=O)=O)cc2)n1,3,0,-3,-2,1,-2
COc1cc(/C=N/Nc2ccc([N+](=O)[O-])cn2)cc(OC)c1O,1,1,8,-2,-5,-4
Cc1ccccc1N1CC(C(=O)N2CC(C)OC(C)C2)CC1=O (centres undefined),0,0,-6,0,11,0
O=c1nc(N2CCCC2)nc(Nc2ccccc2)[nH]1,2,2,7,0,1,0
Cc1nn(Cc2ccc(Cl)cc2)c(C)c1NC(=O)c1ccc([N+](=O)[O-])cc1,1,1,7,1,-4,-1
COc1cc(OC)c(C(=O)Nc2ccc3ccccc3c2)cc1OC,0,1,-6,7,.,.
CCOc1cc(/C=N/NC(=O)c2nnn(-c3nonc3N)c2C)ccc1OCc1cccc(F)c1,26*,0,6,3,-6,-3
Cn1cc([C@@H]2C[C@H]3CN(Cc4cccc(Cl)c4)C(=O)[C@]34CCCN24)c2ccccc21,1,1,35*,35,-8,6
COc1ccc(CC2(C)OC(c3ccc([N+](=O)[O-])cc3)=NN2C(C)=O)cc1 (centres undefined),-4,3,-10,-3,9,0
O=C(NC1CCCC1)C(c1ccncc1)N(CC1CCCO1)C(=O)Cn1nnc(-c2cccs2)n1 (centres undefined),1,0,-14,1,1,0
NC(=O)CC(NC(=O)c1cccc(Br)c1)c1ccc(N2CCC(N3CCCCC3)CC2)c([N+](=O)[O-])c1 (centres undefined),-2,-1,7,1,-11,-1
SMILES,GRIN3A LBD mod,MPTP block,SKN-1 block,MT1-MMP act inh,ADAM10 inh,ADAM17 inh
CC(=O)Nc1ccc(/C=C/c2nc(-c3ccccc3O)n[nH]2)cc1,21*,1,2,1,-13,-3
CCOCCCNC(=O)c1cc(-c2ccc(Br)s2)nc2ccccc12,3,3,11,2,-114,-28
NC(=O)C1Cc2ccccc2CN1C(=O)c1cccc(Oc2ccccc2)c1 (centres undefined),-1,-1,-3,2,11,2
C#CCNC(=O)C[C@@H]1C[C@@]2(C(=O)OC)CC(C)(C)CC=C2N(Cc2cccc3ccccc23)C1=O,.,-1,23,-8,13,6
Cc1cc2cc(CNC(=O)Nc3ccccc3)ccc2n1C,-22,6,38*,41,-2,1
O=C(Nc1cccc(C(F)(F)F)c1)c1cccc(NS(=O)(=O)c2ccc(O)c(C(=O)O)c2)c1,32*,3,-10,-6,5,4
Cc1[nH]c2ccccc2c1/C=C/c1nc2ccccc2c(=O)n1-c1cccc([N+](=O)[O-])c1,9,6,14,0,-1,-4
Cc1cc(O)c(-c2cc(C(=O)NCCc3ccc(S(N)(=O)=O)cc3)[nH]n2)cc1C,22*,4,-5,3,17,4
CC(=O)Nc1cc(NC(C)=O)cc(C(=O)OCC(=O)N2CC(C)OC(C)C2)c1 (centres undefined),0,2,36*,2,5,3
O=C1CCC(c2ccccc2)c2ccccc21 (centres undefined),1,0,-21,0,5,-4
CC(C)CCN1C(=O)c2cccc3c(N)ccc(c23)C1=O,14*,1,-98,-124,-37,-9
COc1cccc(Nc2ncnc3c2cnn3-c2cccc(C)c2)c1,13*,10,-2,2,-9,-5
Cc1cc(NN)nc2ccc(Cl)cc12,12*,-3,9,3,-10,-5
COc1ccc(Nc2cc(C(=O)N3CCc4ccccc4C3)c3ccccc3n2)c(OC)c1,-4,1,-2,0,10,6
COc1ccc(C(=O)N/N=C2/SCC(=O)N2Cc2ccc3c(c2)OCO3)cc1OC,11*,0,-10,5,-3,-3
Cc1ccc2cc(CCNC(=O)c3cc4ccccc4o3)c(=O)[nH]c2c1C,2,3,3,-1,-9,0
CNC(=O)C1CCN(C(=O)c2ccc(-c3ccccc3)cc2)CC1,-1,-4,-7,4,1,0
C[C@@H]1CN([C@@H](C)CO)C(=O)CCCn2nncc2CO[C@H]1CN(C)C(=O)Nc1ccc(N2CCCCC2)cc1,.,1,7,1,2,0
O=C(Nc1cc(Br)ccc1O)c1cnn2c(C(F)F)cc(C3CC3)nc12,14*,5,1,0,1,-2
Cc1csc(NC(=O)c2cc3c(s2)-c2ccccc2OC3)n1,10*,3,-18,-3,i,-402
O=S(=O)(c1ccc(Cl)cc1)N1CCN(Cc2ccncc2)CC1,-1,-1,-15,-1,-8,-3
CCc1ccc(NC(=S)N(CCOC)C2CCN(C(C)=O)CC2)cc1,1,4,13,-2,-5,-19
Cc1cc(Cl)ccc1Oc1ccc(C(N)=O)cc1[N+](=O)[O-],2,1,-6,3,5,1
CCOC(=O)C1CCN(c2cc3c(cc2NC(=O)c2ccccc2Cl)n(C)c(=O)n3C)CC1,0,-2,-7,-1,-6,-3
